# Bioassay records from PubChem BioAssay.
# MLL AF4-AF9 inh: MLL-AF4/AF9 protein interaction inhibition. P42568. AlphaScreen, biotin-AF4 peptide binding to FLAG-AF9. inhibition, % at 10 µM. 350,000 compounds, 0.47% hits. AID 651704;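 active = every replicate reaching a set inhibition limit, whatever the replicate mean, cut at about 25% in these data; inconclusive = mean inhibition reaches that limit but some replicates miss it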
# Target sequence (P42568 whole entry, looked up): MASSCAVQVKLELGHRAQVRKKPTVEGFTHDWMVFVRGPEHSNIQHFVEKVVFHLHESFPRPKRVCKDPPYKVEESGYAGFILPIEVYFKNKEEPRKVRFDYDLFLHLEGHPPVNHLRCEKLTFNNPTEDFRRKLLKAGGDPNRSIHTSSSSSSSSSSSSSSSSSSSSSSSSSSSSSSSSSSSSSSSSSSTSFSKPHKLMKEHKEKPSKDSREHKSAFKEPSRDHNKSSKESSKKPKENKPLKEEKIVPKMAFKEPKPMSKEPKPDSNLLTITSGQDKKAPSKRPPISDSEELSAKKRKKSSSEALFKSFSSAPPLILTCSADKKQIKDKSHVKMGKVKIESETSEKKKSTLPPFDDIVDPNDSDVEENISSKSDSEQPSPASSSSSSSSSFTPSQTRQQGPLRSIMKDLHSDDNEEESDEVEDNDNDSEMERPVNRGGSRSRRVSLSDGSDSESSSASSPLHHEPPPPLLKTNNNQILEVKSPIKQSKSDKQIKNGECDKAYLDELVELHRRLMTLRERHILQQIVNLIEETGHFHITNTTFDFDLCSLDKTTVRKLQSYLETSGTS
# PGC1a acetyl inh: modulators of PGC1a acetylation; 350,000 compounds, 0.17% hits; U2OS PGC1a acetylation, AlphaScreen anti-acetyl-lysine; with virally co-expressed GCN5 acetyltransferase; inhibition, % at 15.6 µM;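 active = every replicate shows inhibition of at least 40%; inconclusive = mean inhibition at least 40% but some replicate below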
# XiGFP reactiv: reactivates the inactive X chromosome in mouse fibroblasts | activation, % at 7.58 µM | 360,000 compounds, 0.055% hits | XiGFP mouse fibroblasts, % GFP-positive cells imaging, 3 d; cells co-treated with 5-aza-dC sensitizer; scaled so ellipticine positive control = 100%;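 active = mean normalized replicate activation at least 10% and every replicate at or above 10%; inconclusive = only one of the two criteria met; inactive = mean below 10% and not all replicates reach 10%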
#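 Assay system: SV40-immortalized XiGFP fibroblast cells, line 68-5-11; buffer or medium: DMEM plus 5-aza-dC sensitizer; compound: one concentration, pinned; timing: compounds 3 days, fix/stain 15 min at room temperature; benchmarks: positive control ellipticine, 6 µM final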
# PAX8 reporter: lowers PAX8-driven luciferase in RMG-I cells; 360,000 compounds, 1.2% hits; inhibition, % at 12.6 µM; RMG-I TPO-luciferase reporter, SteadyGlo, 24 h;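 active = mean replicate inhibition at least 60% with every replicate also reaching 60%; inconclusive = only one of the two criteria is met; inactive = mean below 60% and not all replicates reaching 60%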;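 note: luciferase light reporting Pax8 driven TPO promoter activity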
# EWS-Fli inh: EWS/Fli transcriptional activity inhibition | A673 NR0B1-luciferase reporter, viability-normalised | inhibition, % at 12.6 µM | 350,000 compounds, 0.67% hits | AID 651661;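 active = mean inhibition of at least 50% after viability correction, with every replicate also passing that limit; inconclusive = mean reaches 50% but only one of two replicates passes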;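 note: firefly luciferase signal divided by Alamar Blue viability fluorescence both relative to DMSO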
# GSIS activator: primary screen for activators of insulin secretion dependent on glucose, INS-1E cells, GLuc reporter luminescence | activation, % at 16.6 µM | 370,000 compounds, 0.61% hits | AID 743287 | INS-1E GLuc reporter insulin secretion, 2-3 h;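 active = lowest replicate activation of at least 40%, so every replicate reaches that level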
# A number is an active result; - = inactive; ? = inconclusive; . = not tested or not shown. A selection: hits, their analogues and other compounds. The true share with any hit is near 2.1%.
SMILES,MLL AF4-AF9 inh,PGC1a acetyl inh,XiGFP reactiv,PAX8 reporter,EWS-Fli inh,GSIS activator
C[C@H]1CN([C@@H](C)CO)C(=O)c2cc(/C=C/c3ccccc3)cnc2O[C@@H]1CN(C)C,-,-,-,.,-,-
O=C(O)C1CCN(C(=O)CSc2nc3cc(Cl)ccc3c(=O)n2Cc2ccccc2)CC1,-,-,-,-,-,-
C[C@@H]1CN([C@H](C)CO)C(=O)c2cc(NS(=O)(=O)c3cccs3)ccc2O[C@@H](C)CCCCO[C@H]1CN(C)Cc1ccc(Cl)c(Cl)c1,-,-,-,75,-,-
Cc1cc(C)c2c(c1)/C(=N/Nc1ccc(S(N)(=O)=O)cc1[N+](=O)[O-])CCC2,-,.,-,-,-,-
C[C@H](CO)N1C[C@H](C)[C@H](CN(C)S(=O)(=O)c2ccc(F)cc2)Oc2c(NC(=O)CCCCCC(=O)Nc3ccccc3N)cccc2C1=O,-,-,-,-,-,-
C/C=C/c1ccc([C@H]2[C@H]3CN(Cc4ccc(C(=O)OC)cc4)CC(=O)N3[C@H]2CO)cc1,-,-,-,-,-,-
COc1ccc(-n2cc(-c3ccc(C)cc3)[n+]3c2SCC3)cc1,.,.,-,79,.,-
CN1CCN(C(=O)C2=C[C@H](c3ccc(Br)cc3)C[C@H](OCc3ccc(CO)cc3)O2)CC1,-,-,.,-,-,.
COC(=O)C[C@H]1CC[C@@H]2[C@@H](COc3ccc(NC(=O)c4cscn4)cc3C(=O)N2C)O1,-,-,-,-,-,-
COc1ccc(-c2ccc3c(c2)[C@H]2[C@H](CCN2S(=O)(=O)c2ccc(F)cc2)[C@H](CO)N3C)cc1,-,-,-,94,-,-
COc1cccc(-c2ccc3c(c2)[C@H]2[C@H](CCN2S(=O)(=O)c2ccc(F)cc2)[C@@H](CO)N3C)c1,-,-,-,67,-,-
COc1ccc(-c2ccc3c(c2)S(=O)(=O)c2cccc(C(=O)NC4CCCC4)c2C3=O)cc1OC,-,-,-,-,-,-
C[C@@H]1CN([C@@H](C)CO)C(=O)c2cc(NC(=O)C3CCCCC3)ccc2O[C@H]1CN(C)S(=O)(=O)c1ccc(Cl)cc1,-,-,-,-,-,-
COc1cccc(N2CCN(c3nc(C)c(C)c(=O)[nH]3)CC2)c1,-,-,-,-,-,-
CC(=O)Oc1ccc(Cl)cc1/C=C/c1ccc2ccccc2n1,.,.,.,.,.,52.7
Cc1ccc(C(=O)CCS(=O)(=O)c2ccc(F)cc2)cc1,-,.,-,-,.,-
CCn1c(Cl)c(C=O)s/c1=N\S(=O)(=O)c1ccccc1,.,78,35,-,-,58
Nn1cnnc1N/N=C\c1ccc(-c2ccccc2[N+](=O)[O-])o1,-,-,-,92,-,.
COc1ccc2c3c(n(C)c2c1)[C@H](CO)N(C(C)=O)CC31CN(C(=O)Nc2ccccc2F)C1,-,-,-,.,-,-
C#CCN(C[C@H]1[C@H](OC(=O)Nc2cccs2)[C@H](OC(=O)Nc2cccs2)CN(C(=O)OC(C)C)N1C(=O)OC(C)C)S(=O)(=O)c1ccc(C)cc1,-,.,-,?,-,-
CCN(C[C@H]1N[C@@](CC)(C(=O)OC)[C@H]2C(=O)N(Cc3ccccc3)C(=O)[C@@H]12)C(=O)c1ccc(C(C)(C)C)cc1,-,.,-,81.7,-,-
NC(=NC(=O)c1cccc(C(F)(F)F)c1)c1ccc(C(F)(F)F)cn1,-,-,22,-,-,-
C[C@@H]1CN([C@@H](C)CO)C(=O)c2cc(NC(=O)Nc3ccc4c(c3)OCO4)ccc2O[C@@H]1CN(C)S(=O)(=O)c1ccc(Cl)cc1,-,-,-,.,-,-
CCN1CCN(c2cc(C)c3cc(NC(=O)c4cccc(OC)c4)ccc3n2)CC1,-,-,-,-,-,.
Cc1ccc(CN2C(=O)CCC2(C)c2nnnn2-c2c(C)cccc2C)cc1 (centres undefined),-,.,-,-,-,-
SMILES,MLL AF4-AF9 inh,PGC1a acetyl inh,XiGFP reactiv,PAX8 reporter,EWS-Fli inh,GSIS activator
Cc1cccc(C(=O)NNC(=O)c2ccc(-c3ccccc3)cc2)c1,.,-,.,.,.,99
F[B-](F)(F)COCc1ccccc1C#Cc1ccccc1,-,.,-,-,-,98
O=C(NNC(=O)C12CC3CC(CC(C3)C1)C2)c1ccccc1O,-,-,-,-,-,-
O=C(O)c1ccccc1OCc1ccccc1Br,-,.,-,-,-,-
Oc1ccc(Cl)cc1C=Nc1ccccc1Br,.,.,-,-,.,-
CN1C(=O)c2cc(NC(=O)c3ccc(F)cc3)ccc2OC[C@H]2O[C@@H](CC(=O)NC3CCC3)CC[C@H]21,-,-,-,-,-,-
C[C@H]1CN([C@@H](C)CO)C(=O)c2cc(NS(=O)(=O)c3ccc(F)cc3)ccc2O[C@@H]1CN(C)Cc1ccc(C(=O)O)cc1,-,-,-,.,-,-
COC(=O)/C=C1\OCc2cc(OC)c(OC)cc21,.,.,-,-,-,54.7
CN(CC(=O)Nc1ccc(OC(F)(F)F)cc1)C(=O)Cn1c(=O)cnc2ccccc21,-,-,-,-,-,-
O=C(C[C@H]1CC[C@H](NC(=O)CC2CC2)[C@@H](CO)O1)NCc1ccccc1,-,-,-,.,-,-
CC1CCCCN1CC(=O)Nc1ccc(N2CCCCCC2)cc1 (centres undefined),48.5,-,-,-,-,-
Fc1cccc(CCN2CCNC[C@@H]2c2ccccc2)c1,-,-,-,-,-,-
CN(C)CC(C(=O)c1ccccc1)c1ccccc1 (centres undefined),.,139,.,.,.,.
O=S(=O)(c1ccccc1F)N1CC[C@@H]2[C@H](CO)Nc3ccc(C4=CCCCC4)cc3[C@@H]21,-,-,-,89,-,-
CCCC(=O)Nc1ccc2c(c1)C(=O)N(C)C[C@@H](OC)[C@H](C)CN(Cc1ccc(-c3ccccn3)cc1)[C@H](C)CO2,-,-,-,76,-,-
O=C(CCl)Nc1ccc(-c2ccccc2)cc1,-,-,-,-,63.5,-
COc1ccc(/C=C/C(=O)OCC(=O)Nc2ccc(C)cc2)cc1S(=O)(=O)N1CCOCC1,-,.,-,76.3,-,-
O=C(CSc1nnc(-c2ccccc2)o1)Nc1ccccc1F,-,.,-,-,78,-
O=C(C[C@@H]1CC[C@H](NC(=O)c2ccccc2)[C@H](CO)O1)NCc1ccc(Oc2ccccc2)cc1,-,-,-,-,-,-
O=C(/C(=N/N=C/c1ccc(O)c(O)c1)c1ccccc1)c1ccccc1,35.5,-,-,-,-,-
CCNc1nc(NC(N)=S)nc(NC(C)(C)C)n1,-,-,-,-,-,70
Cc1ccc(NC(=O)COC(=O)c2cc(-c3cccs3)nn2-c2ccccc2)cc1[N+](=O)[O-],.,-,-,-,.,69
